Results: ChEMBL document CHEMBL1121762, “2-(Isoxazolylethenyl)phenoxypropanolamines: a new class of beta-receptor antagonists with antihypertensive activity” (1981)

Key:
Assay type in all cases: functional
Rattus norvegicus [1] = assay: Relative potency required for inhibition of isoproterenol-induced tachycardia in pithed rat after intravenous administration
How it was run: (§1)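 Male Sprague-Dawley rats, 200-240 g, anesthetized with amobarbital 120 mg/kg ip, pithed and ventilated via tracheal cannula; groups of two to five. Isoproterenol 0.1 μg/kg iv given before and 5 min after iv compound; heart rate by rate meter. ED50 = dose halving tachycardia; 95% confidence limits; relative potency vs labetalol (=1.0).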

Rattus norvegicus [2] = assay: Dose required for inhibition of isoproterenol-induced tachycardia in pithed rat after intravenous administration; how it was run: as §1
Rattus norvegicus [3] = assay: Relative potency required for hypotensive activity in anesthetized rat
How it was run: (§2)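 Male Sprague-Dawley rats, 230-280 g, anesthetized with urethane 1.78 g/kg ip; groups of two to five. Compound given iv. Mean carotid arterial pressure recorded by transducer. ED20 = dose lowering mean carotid pressure by 20%; 95% confidence limits; relative potency versus labetalol (=1.0).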

Rattus norvegicus [4] = assay: Dose required for hypotensive activity in anesthetized rat after intravenous administration; how it was run: as §2
Rattus norvegicus [5] = assay: Relative potency required for antihypertensive activity in spontaneous hypertensive rats after oral administration
How it was run: (§3)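 Male SH rats (Okamoto strain), 250-380 g, groups of four to eight, dosed orally. Systolic pressure by tail cuff at 35 °C ambient, before and 2 h after dosing. ED20 = dose lowering systolic pressure 20%, corrected for placebo controls; from log dose vs Δ% regression; relative potency vs labetalol (=1.0).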

Rattus norvegicus [6] = assay: Dose required for antihypertensive activity in spontaneous hypertensive rats after oral administration; how it was run: as §3
Rattus norvegicus [7] = organism: Rattus norvegicus; assay: Relative potency required for inhibition of L-phenylephrine-induced pressor response in pithed rats
How it was run: (§4)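 Pithed male Sprague-Dawley rats, 200-240 g, amobarbital 120 mg/kg ip, artificially ventilated; three to five per dose. l-Phenylephrine 1.47 μg/kg iv before and 5 min after iv compound; carotid pressure recorded. ED50 = dose halving phenylephrine pressor rise; 95% confidence limits; relative potency vs labetalol (=1.0).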

Rattus norvegicus [8] = assay: Dose required for inhibition of L-phenylephrine-induced pressor response in pithed rats after intravenous administration; how it was run: as §4
Rattus norvegicus [9] = assay: Dose of compound required for hypotensive activity in anesthetized rat; how it was run: as §2

Row | Compound | Relative potency (Rattus norvegicus [1]) | ED50 (Rattus norvegicus [2]) | Relative potency (Rattus norvegicus [3]) | ED20 (Rattus norvegicus [4]) | Relative potency (Rattus norvegicus [5]) | ED20 (Rattus norvegicus [6]) | Relative potency (Rattus norvegicus [7]) | ED50 (Rattus norvegicus [8]) | ED20 (Rattus norvegicus [9])
1 | Cc1cc(C=Cc2ccccc2OCC(O)CNC(C)(C)C)no1.Cl (stereo not given) | 10.8 | 0.013 mg/kg | ~2.4 | ~2.15 mg/kg | ~2.2 | ~21.5 mg/kg | – | – | –
2 | COCc1cc(/C=C/c2ccccc2OCC(O)CNC(C)(C)C)on1.Cl (stereo not given) | 18.9 | 0.0074 mg/kg | ~6.5 | ~0.8 mg/kg | ~2.2 | ~21.5 mg/kg | 2.2 | 0.21 mg/kg | –
3 | CCc1cc(/C=C/c2ccccc2OCC(O)CNC(C)(C)C)on1.Cl (stereo not given) | ~6.5 | ~0.0215 mg/kg | 5.6 | 0.93 mg/kg | – | > 21.5 mg/kg | – | – | –
4 | COCc1cc(/C=C/c2ccccc2OCC(O)CNC(C)C)on1.Cl (stereo not given) | 21.9 | 0.0064 mg/kg | ~5.2 | ~1 mg/kg | 2.6 | 18.2 mg/kg | 0.8 | 0.61 mg/kg | –
5 | Cc1noc(/C=C/c2ccccc2OCC(O)CNC(C)(C)C)c1Cl (stereo not given) | 10 | 0.014 mg/kg | ~5.2 | ~1 mg/kg | – | > 21.5 mg/kg | – | – | –
6 | Cc1cc(/C=C/c2ccccc2OCC(O)CNC2CC2)on1 (stereo not given) | 15.4 | 0.0091 mg/kg | ~3.5 | ~1.47 mg/kg | ~2.2 | ~21.5 mg/kg | 0.8 | 0.63 mg/kg | –
7 | COc1ccc(CCC(C)(C)NCC(O)COc2ccccc2/C=C/c2cc(C)no2)cc1 (stereo not given) | ~0.7 | ~0.215 mg/kg | ~5.2 | ~1 mg/kg | ~2.2 | ~21.5 mg/kg | – | – | –
8 | Cc1cc(/C=C/c2ccccc2OCC(O)CNC(C)(C)C)on1.Cl (stereo not given) | 15.9 | 0.0088 mg/kg | 13 | 0.4 mg/kg | 3.3 | 14.5 mg/kg | 3.9 | 0.12 mg/kg | –
9 | CC(C)(C)NCC(O)COc1ccccc1/C=C/c1cc(C(C)(C)C)no1.Cl (stereo not given) | ~6.5 | ~0.0215 mg/kg | – | > 1 mg/kg | – | > 46.4 mg/kg | – | – | –
10 | Cc1cc(/C=C/c2ccccc2OCC(O)CNC(C)(C)CCc2ccc(O)cc2)on1 (stereo not given) | ~6.5 | ~0.0215 mg/kg | ~5.2 | ~1 mg/kg | ~2.2 | ~21.5 mg/kg | – | – | –
11 | CC(C)NCC(O)COc1ccccc1/C=C/c1cc(Cl)no1 (stereo not given) | 3 | 0.0464 mg/kg | 7.6 | – | – | > 21.5 mg/kg | – | – | 0.68 mg/kg
12 | Cc1cc(/C=C/c2ccccc2OCC(O)CNC(C)CCc2ccc(O)cc2)on1 (stereo not given) | 12.7 | 0.011 mg/kg | 10.6 | 0.49 mg/kg | ~1 | ~46.4 mg/kg | – | – | –
13 | Cc1cc(/C=C/c2ccccc2OCC(O)CNC(C)CCc2ccccc2)on1 (stereo not given) | ~3 | ~0.0464 mg/kg | ~5.2 | ~1 mg/kg | ~1 | ~46.4 mg/kg | – | – | –
14 | CCc1cc(/C=C/c2ccccc2OCC(O)CNC(C)C)on1.Cl (stereo not given) | ~6.5 | ~0.0215 mg/kg | 12.7 | 0.41 mg/kg | 5.1 | 9.38 mg/kg | – | – | –
15 | COCc1cc(/C=C/c2ccccc2OCC(O)CNC2CC2)on1 (stereo not given) | ~14 | ~0.01 mg/kg | ~5.2 | ~1 mg/kg | ~4.8 | ~10 mg/kg | 0.6 | 0.73 mg/kg | –
16 | Cc1noc(/C=C/c2ccccc2OCC(O)CNC(C)(C)C)c1[N+](=O)[O-] (stereo not given) | ~2.1 | ~0.0681 mg/kg | ~5.2 | ~1 mg/kg | – | > 21.5 mg/kg | – | – | –
17 | C#CC(C)(C)NCC(O)COc1ccccc1/C=C/c1cc(C)no1.Cl (stereo not given) | ~2.1 | ~0.0681 mg/kg | 4.2 | ~1.25 mg/kg | ~1 | ~46.4 mg/kg | – | – | –
18 | Cc1noc(/C=C/c2ccccc2OCC(O)CNC(C)(C)C)c1C (stereo not given) | ~6.5 | ~0.0215 mg/kg | ~7.6 | ~0.68 mg/kg | – | > 21.5 mg/kg | – | – | –
19 | Cc1cc(/C=C/c2ccccc2OCC(O)CNC(C)C)no1.Cl (stereo not given) | 41.2 | 0.0034 mg/kg | ~2.4 | ~2.15 mg/kg | 1 | ~46.4 mg/kg | – | – | –
20 | CC(CCc1ccccc1)NCC(O)c1ccc(O)c(C(N)=O)c1 (stereo not given) [LABETALOL] | 1 | 0.14 mg/kg | 1 | 5.2 mg/kg | 1 | 47.7 mg/kg | 1 | 0.47 mg/kg | –
21 | COc1ccc(CC(C)NCC(O)COc2ccccc2/C=C/c2cc(C)no2)cc1OC (stereo not given) | ~3 | ~0.464 mg/kg | ~2.4 | ~2.15 mg/kg | – | > 21.5 mg/kg | – | – | –
22 | Cc1cc(/C=C/c2ccccc2OCC(O)CNC(C)C)on1 (stereo not given) | 23.3 | 0.006 mg/kg | 8 | ~0.65 mg/kg | – | > 21.5 mg/kg | – | – | –
